Laboratory results from ChEMBL document CHEMBL1157912, “Impact of nature and length of linker incorporated in agonists on toll-like receptor 9-mediated immune responses” (J Med Chem, 2010).
Calls of active or inactive are those of the source. The calls are words filed in the database; no cut-off is given here.

Key:
[1] = target: T1, Toll-like receptor 9 (Homo sapiens) (UniProt Q9NR96); assay: Induction of TLR9-mediated immune stimulation in human PBMC assessed as IL1Ralpha production at 2 ug/ml after 24 hrs by luminex multiplex assay (RVb = 0.12 +/- 0.03 ng/ml)
T1 sequence (whole entry): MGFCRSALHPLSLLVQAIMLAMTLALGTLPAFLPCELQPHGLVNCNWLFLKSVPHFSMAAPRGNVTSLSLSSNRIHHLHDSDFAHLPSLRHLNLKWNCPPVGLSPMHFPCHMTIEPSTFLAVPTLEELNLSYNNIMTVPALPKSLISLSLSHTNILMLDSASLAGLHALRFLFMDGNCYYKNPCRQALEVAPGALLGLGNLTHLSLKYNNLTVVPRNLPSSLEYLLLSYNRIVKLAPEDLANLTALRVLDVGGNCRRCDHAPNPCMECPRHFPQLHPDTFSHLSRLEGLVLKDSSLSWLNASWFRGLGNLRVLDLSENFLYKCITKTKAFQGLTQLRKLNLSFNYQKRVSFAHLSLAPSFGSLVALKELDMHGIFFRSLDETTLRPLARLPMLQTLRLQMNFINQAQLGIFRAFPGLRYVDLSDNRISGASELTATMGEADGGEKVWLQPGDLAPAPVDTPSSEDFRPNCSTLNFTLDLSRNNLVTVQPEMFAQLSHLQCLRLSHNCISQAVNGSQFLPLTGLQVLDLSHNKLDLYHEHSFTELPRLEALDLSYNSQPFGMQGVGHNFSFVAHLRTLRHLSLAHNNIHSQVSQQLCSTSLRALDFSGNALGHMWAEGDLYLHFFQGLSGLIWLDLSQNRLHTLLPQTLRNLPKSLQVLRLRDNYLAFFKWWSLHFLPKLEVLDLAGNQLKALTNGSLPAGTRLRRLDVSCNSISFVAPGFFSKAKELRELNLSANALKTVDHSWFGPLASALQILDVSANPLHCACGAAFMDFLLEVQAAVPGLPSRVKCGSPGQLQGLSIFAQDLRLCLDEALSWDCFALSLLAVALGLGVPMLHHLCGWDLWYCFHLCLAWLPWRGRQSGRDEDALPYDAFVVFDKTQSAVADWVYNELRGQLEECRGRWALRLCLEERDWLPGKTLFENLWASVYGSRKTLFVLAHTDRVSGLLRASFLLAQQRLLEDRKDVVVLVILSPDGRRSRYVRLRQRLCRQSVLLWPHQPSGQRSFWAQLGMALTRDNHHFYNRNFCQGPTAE

[2] = target: T1, Toll-like receptor 9 (Homo sapiens); assay: Induction of TLR9-mediated immune stimulation in human PBMC assessed as IL2R production at 2 ug/ml after 24 hrs by luminex multiplex assay (RVb = 0.02 +/- 0.01 ng/ml)
[3] = target: T1, Toll-like receptor 9 (Homo sapiens); assay: Induction of TLR9-mediated immune stimulation in human PBMC assessed as IL2R production at 10 ug/ml after 24 hrs by luminex multiplex assay (RVb = 0.02 +/- 0.01 ng/ml)
[4] = target: T1, Toll-like receptor 9 (Homo sapiens); assay: Induction of TLR9-mediated immune stimulation in human PBMC assessed as IL6 production at 2 ug/ml after 24 hrs by luminex multiplex assay (RVb = 0.01 ng/ml)
[5] = target: T1, Toll-like receptor 9 (Homo sapiens); assay: Induction of TLR9-mediated immune stimulation in human PBMC assessed as IL12 production at 2 ug/ml after 24 hrs by luminex multiplex assay (RVb = 0.00 ng/ml)
[6] = target: T1, Toll-like receptor 9 (Homo sapiens); assay: Induction of TLR9-mediated immune stimulation in human PBMC assessed as IL12 production at 10 ug/ml after 24 hrs by luminex multiplex assay (RVb = 0.00 ng/ml)
[7] = target: T1, Toll-like receptor 9 (Homo sapiens); assay: Induction of TLR9-mediated immune stimulation in human PBMC assessed as MIP1alpha production at 2 ug/ml after 24 hrs by luminex multiplex assay (RVb = 0.01 ng/ml)
[8] = target: T1, Toll-like receptor 9 (Homo sapiens); assay: Induction of TLR9-mediated immune stimulation in human PBMC assessed as IP10 production at 10 ug/ml after 24 hrs by luminex multiplex assay (RVb = 0.00 ng/ml)
[9] = target: T1, Toll-like receptor 9 (Homo sapiens); assay: Induction of TLR9-mediated immune stimulation in human PBMC assessed as RANTES production at 2 ug/ml after 24 hrs by luminex multiplex assay (RVb = 0.05 +/- 0.04 ng/ml)
[10] = target: T1, Toll-like receptor 9 (Homo sapiens); assay: Induction of TLR9-mediated immune stimulation in human PBMC assessed as RANTES production at 10 ug/ml after 24 hrs by luminex multiplex assay (RVb = 0.05 +/- 0.04 ng/ml)
[11] = target: T1, Toll-like receptor 9 (Homo sapiens); assay: Induction of TLR9-mediated human B cell proliferation assessed as [3H]thymidine uptake after 56 hrs by scintillation counting
Outline: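 B cells were purified from human PBMCs (healthy volunteers), about 1 × 10⁵ cells, and stimulated with various agonist concentrations for 56 h. Cells were then pulsed with 0.75 μCi [³H]-thymidine and harvested 16 h later. Incorporation was counted by scintillation and reported as cpm.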

Mus musculus = assay: Immunostimulatory activity in C57BL/6 mouse assessed as increase in serum IL12 level at 1 mg/kg, sc after 2 hrs by ELISA; format: functional, organism-based; design: dose 1 mg/kg
Outline: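 Female C57BL/6 mice (n=3) received a single subcutaneous agonist dose of 1 mg/kg. Blood was taken by retro-orbital bleeding 2 h later, and serum IL-12 was measured by sandwich ELISA. Values are the mean of three mice ± SD.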

Activity [1]	Activity [2]	Activity [3]	Activity [4]	Activity [5]	Activity [6]	Activity [7]	Activity [8]	Activity [9]	Activity [10]	Activity [11]	Compound	Activity (Mus musculus)
13 ng/mL	0.06 ng/mL	0.19 ng/mL	0.36 ng/mL	0.14 ng/mL	0.17 ng/mL	0.05 ng/mL	0.01 ng/mL	0.29 ng/mL	1.67 ng/mL	Dose-dependent effect	Cc1cn([C@H]2C[C@H](OCC(O)COP(=O)(S)O[C@H]3C[C@H](n4cc(C)c(=O)[nH]c4=O)O[C@@H]3COP(=O)(S)O[C@H]3[C@@H](O)[C@H](n4ccc(N)nc4=O)O[C@@H]3COP(=O)(S)O[C@H]3C[C@H](n4cc(C)c(=O)[nH]c4=O)O[C@@H]3COP(=O)(S)O[C@H]3C[C@H](n4cc(C)c(=O)[nH]c4=O)O[C@@H]3COP(=O)(S)O[C@H]3C[C@H](n4ccc5c(=O)[nH]c(N)nc54)O[C@@H]3COP(=O)(S)O[C@H]3[C@@H](O)[C@H](n4ccc(N)nc4=O)O[C@@H]3COP(=O)(S)O[C@H]3C[C@H](n4cc(C)c(=O)[nH]c4=O)O[C@@H]3COP(=O)(S)O[C@H]3[C@@H](O)[C@H](n4cnc5c(=O)[nH]c(N)nc54)O[C@@H]3COP(=O)(S)O[C@H]3C[C@H](n4cc(C)c(=O)[nH]c4=O)O[C@@H]3COP(=O)(S)O[C@H]3[C@@H](O)[C@H](n4ccc(N)nc4=O)O[C@@H]3COP(=O)(S)O[C@H]3C[C@H](n4cc(C)c(=O)[nH]c4=O)O[C@@H]3CO)[C@@H](COP(=O)(S)O[C@H]3[C@@H](O)[C@H](n4ccc(N)nc4=O)O[C@@H]3COP(=O)(S)O[C@H]3C[C@H](n4cc(C)c(=O)[nH]c4=O)O[C@@H]3COP(=O)(S)O[C@H]3C[C@H](n4cc(C)c(=O)[nH]c4=O)O[C@@H]3COP(=O)(S)O[C@H]3C[C@H](n4ccc5c(=O)[nH]c(N)nc54)O[C@@H]3COP(=O)(S)O[C@H]3[C@@H](O)[C@H](n4ccc(N)nc4=O)O[C@@H]3COP(=O)(S)O[C@H]3C[C@H](n4cc(C)c(=O)[nH]c4=O)O[C@@H]3COP(=O)(S)O[C@H]3[C@@H](O)[C@H](n4cnc5c(=O)[nH]c(N)nc54)O[C@@H]3COP(=O)(S)O[C@H]3C[C@H](n4cc(C)c(=O)[nH]c4=O)O[C@@H]3COP(=O)(S)O[C@H]3[C@@H](O)[C@H](n4ccc(N)nc4=O)O[C@@H]3COP(=O)(S)O[C@H]3C[C@H](n4cc(C)c(=O)[nH]c4=O)O[C@@H]3CO)O2)c(=O)[nH]c1=O (stereo partly specified)	Active
13.6 ng/mL	0.07 ng/mL	0.28 ng/mL	0.3 ng/mL	0.13 ng/mL	0.2 ng/mL	0.05 ng/mL	0.03 ng/mL	0.93 ng/mL	2.13 ng/mL	Dose-dependent effect	Cc1cn([C@H]2C[C@H](O[C@H]3C[C@@H](O)C[C@@H](OP(=O)(S)O[C@H]4C[C@H](n5cc(C)c(=O)[nH]c5=O)O[C@@H]4COP(=O)(S)O[C@H]4[C@@H](O)[C@H](n5ccc(N)nc5=O)O[C@@H]4COP(=O)(S)O[C@H]4C[C@H](n5cc(C)c(=O)[nH]c5=O)O[C@@H]4COP(=O)(S)O[C@H]4C[C@H](n5cc(C)c(=O)[nH]c5=O)O[C@@H]4COP(=O)(S)O[C@H]4C[C@H](n5ccc6c(=O)[nH]c(N)nc65)O[C@@H]4COP(=O)(S)O[C@H]4[C@@H](O)[C@H](n5ccc(N)nc5=O)O[C@@H]4COP(=O)(S)O[C@H]4C[C@H](n5cc(C)c(=O)[nH]c5=O)O[C@@H]4COP(=O)(S)O[C@H]4[C@@H](O)[C@H](n5cnc6c(=O)[nH]c(N)nc65)O[C@@H]4COP(=O)(S)O[C@H]4C[C@H](n5cc(C)c(=O)[nH]c5=O)O[C@@H]4COP(=O)(S)O[C@H]4[C@@H](O)[C@H](n5ccc(N)nc5=O)O[C@@H]4COP(=O)(S)O[C@H]4C[C@H](n5cc(C)c(=O)[nH]c5=O)O[C@@H]4CO)C3)[C@@H](COP(=O)(S)O[C@H]3[C@@H](O)[C@H](n4ccc(N)nc4=O)O[C@@H]3COP(=O)(S)O[C@H]3C[C@H](n4cc(C)c(=O)[nH]c4=O)O[C@@H]3COP(=O)(S)O[C@H]3C[C@H](n4cc(C)c(=O)[nH]c4=O)O[C@@H]3COP(=O)(S)O[C@H]3C[C@H](n4ccc5c(=O)[nH]c(N)nc54)O[C@@H]3COP(=O)(S)O[C@H]3[C@@H](O)[C@H](n4ccc(N)nc4=O)O[C@@H]3COP(=O)(S)O[C@H]3C[C@H](n4cc(C)c(=O)[nH]c4=O)O[C@@H]3COP(=O)(S)O[C@H]3[C@@H](O)[C@H](n4cnc5c(=O)[nH]c(N)nc54)O[C@@H]3COP(=O)(S)O[C@H]3C[C@H](n4cc(C)c(=O)[nH]c4=O)O[C@@H]3COP(=O)(S)O[C@H]3[C@@H](O)[C@H](n4ccc(N)nc4=O)O[C@@H]3COP(=O)(S)O[C@H]3C[C@H](n4cc(C)c(=O)[nH]c4=O)O[C@@H]3CO)O2)c(=O)[nH]c1=O (stereo partly specified)	Active
14.2 ng/mL	0.02 ng/mL	0.29 ng/mL	0.3 ng/mL	0.12 ng/mL	0.21 ng/mL	0.05 ng/mL	0.03 ng/mL	0.5 ng/mL	2.26 ng/mL	Dose-dependent effect	Cc1cn([C@H]2C[C@H](O[C@@H]3C[C@@H](O)C[C@@H](OP(=O)(S)O[C@H]4C[C@H](n5cc(C)c(=O)[nH]c5=O)O[C@@H]4COP(=O)(S)O[C@H]4[C@@H](O)[C@H](n5ccc(N)nc5=O)O[C@@H]4COP(=O)(S)O[C@H]4C[C@H](n5cc(C)c(=O)[nH]c5=O)O[C@@H]4COP(=O)(S)O[C@H]4C[C@H](n5cc(C)c(=O)[nH]c5=O)O[C@@H]4COP(=O)(S)O[C@H]4C[C@H](n5ccc6c(=O)[nH]c(N)nc65)O[C@@H]4COP(=O)(S)O[C@H]4[C@@H](O)[C@H](n5ccc(N)nc5=O)O[C@@H]4COP(=O)(S)O[C@H]4C[C@H](n5cc(C)c(=O)[nH]c5=O)O[C@@H]4COP(=O)(S)O[C@H]4[C@@H](O)[C@H](n5cnc6c(=O)[nH]c(N)nc65)O[C@@H]4COP(=O)(S)O[C@H]4C[C@H](n5cc(C)c(=O)[nH]c5=O)O[C@@H]4COP(=O)(S)O[C@H]4[C@@H](O)[C@H](n5ccc(N)nc5=O)O[C@@H]4COP(=O)(S)O[C@H]4C[C@H](n5cc(C)c(=O)[nH]c5=O)O[C@@H]4CO)C3)[C@@H](COP(=O)(S)O[C@H]3[C@@H](O)[C@H](n4ccc(N)nc4=O)O[C@@H]3COP(=O)(S)O[C@H]3C[C@H](n4cc(C)c(=O)[nH]c4=O)O[C@@H]3COP(=O)(S)O[C@H]3C[C@H](n4cc(C)c(=O)[nH]c4=O)O[C@@H]3COP(=O)(S)O[C@H]3C[C@H](n4ccc5c(=O)[nH]c(N)nc54)O[C@@H]3COP(=O)(S)O[C@H]3[C@@H](O)[C@H](n4ccc(N)nc4=O)O[C@@H]3COP(=O)(S)O[C@H]3C[C@H](n4cc(C)c(=O)[nH]c4=O)O[C@@H]3COP(=O)(S)O[C@H]3[C@@H](O)[C@H](n4cnc5c(=O)[nH]c(N)nc54)O[C@@H]3COP(=O)(S)O[C@H]3C[C@H](n4cc(C)c(=O)[nH]c4=O)O[C@@H]3COP(=O)(S)O[C@H]3[C@@H](O)[C@H](n4ccc(N)nc4=O)O[C@@H]3COP(=O)(S)O[C@H]3C[C@H](n4cc(C)c(=O)[nH]c4=O)O[C@@H]3CO)O2)c(=O)[nH]c1=O (stereo partly specified)	Active
